# Data: ChEMBL document CHEMBL4706589, “Discovery of 5-bromo-4-phenoxy-N-phenylpyrimidin-2-amine derivatives as novel ULK1 inhibitors that block autophagy and induce apoptosis in non-small cell lung cancer” (Eur J Med Chem, 2020)
# Calls of active or inactive are those of the source. No cut-off for these calls is given here.
# Experiments:
# [1] = molecular target: T1, Serine/threonine-protein kinase ULK1 (Homo sapiens) (UniProt O75385); assay: Induction of downregulation of ULK1-mediated autophagy in human A549 cells assessed as phosphorylation at Ser317 preincubated for 24 hrs by Western blot analysis; type: cell-based; conditions: dose microM <=8, time 24.0 hrs
# T1 sequence (whole entry): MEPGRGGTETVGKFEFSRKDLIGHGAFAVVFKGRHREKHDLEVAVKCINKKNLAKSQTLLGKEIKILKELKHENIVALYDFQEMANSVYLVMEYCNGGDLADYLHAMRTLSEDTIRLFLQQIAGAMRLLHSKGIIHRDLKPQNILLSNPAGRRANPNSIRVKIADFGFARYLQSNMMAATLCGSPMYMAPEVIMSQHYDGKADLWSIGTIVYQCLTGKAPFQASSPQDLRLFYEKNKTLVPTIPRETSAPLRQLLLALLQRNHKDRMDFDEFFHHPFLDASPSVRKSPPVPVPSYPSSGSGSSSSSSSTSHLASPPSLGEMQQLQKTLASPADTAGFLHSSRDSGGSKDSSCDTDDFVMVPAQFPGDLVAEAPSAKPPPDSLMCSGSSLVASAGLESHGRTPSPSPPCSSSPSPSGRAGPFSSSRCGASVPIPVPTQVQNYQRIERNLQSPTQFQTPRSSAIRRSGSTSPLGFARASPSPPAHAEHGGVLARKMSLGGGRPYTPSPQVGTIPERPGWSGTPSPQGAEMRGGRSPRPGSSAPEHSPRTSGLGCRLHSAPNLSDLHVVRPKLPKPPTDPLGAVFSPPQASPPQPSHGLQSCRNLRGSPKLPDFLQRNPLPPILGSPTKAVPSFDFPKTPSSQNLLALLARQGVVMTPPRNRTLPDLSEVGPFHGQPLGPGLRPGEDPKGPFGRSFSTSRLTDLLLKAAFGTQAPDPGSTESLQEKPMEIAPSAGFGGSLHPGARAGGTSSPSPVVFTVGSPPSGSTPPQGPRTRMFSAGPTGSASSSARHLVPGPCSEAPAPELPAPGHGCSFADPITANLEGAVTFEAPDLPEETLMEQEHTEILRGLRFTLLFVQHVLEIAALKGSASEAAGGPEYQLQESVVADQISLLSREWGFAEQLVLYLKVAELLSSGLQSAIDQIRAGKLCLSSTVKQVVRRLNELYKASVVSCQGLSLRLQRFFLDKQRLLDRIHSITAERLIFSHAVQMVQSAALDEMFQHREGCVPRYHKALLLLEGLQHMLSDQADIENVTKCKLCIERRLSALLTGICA
# Outline: (§1)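 Treated A549 cells, adherent and floating, were collected and lysed in RIPA buffer with protease and phosphatase inhibitors. Lysates were spun at 12,000 g, 4 °C, 15 min, and protein measured by BCA. Proteins were run on SDS-PAGE and moved to nitrocellulose, blocked 1 h in TBST with 5% skim milk, and probed overnight at 4 °C with primary antibodies. HRP secondary antibody was applied 1 h at room temperature, with ECL detection.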
# A549 [2] = assay: Antiproliferative activity against human A549 cells assessed as reduction in cell viability after 24 hrs by MTT assay; type: functional, cell-based; conditions: A549, 24 h
# Outline: (§2)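 Cells seeded at 5.5 × 10⁴ cells/mL in 96-well plates and grown 24 h before exposure to graded compound concentrations. Viability read by MTT after 24 h. A549, MCF-7 and MDA-MB-468 were kept in DMEM with 10% FBS under 5% CO₂; HL60 and U937 in RPMI 1640 with 10% FBS. IC50 taken as mean of triplicate tests.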
# [3] = molecular target: T1, Serine/threonine-protein kinase ULK1 (Homo sapiens); assay: Inhibition of human ULK1 in human A549 cells under normal condition assessed as decrease in phosphorylated-Beclin 1(ser15) level by immunoblotting analysis; type: cell-based; outline: as §1
# A549 [4] = assay: Induction of apoptosis in human A549 cells assessed as increase in caspase 3 protein expression at 2 to 8 uM by Western blot analysis; type: functional, cell-based; conditions: dose 2-8 µM; outline: as §1
# MDA-MB-468 = assay: Antiproliferative activity against human MDA-MB-468 cells assessed as reduction in cell viability after 24 hrs by MTT assay; type: functional, cell-based; conditions: MDA-MB-468, 24 h; outline: as §2
# [5] = molecular target: T1, Serine/threonine-protein kinase ULK1 (Homo sapiens); assay: Inhibition of ULK1 mediated autophagy in human A549 cells assessed as p62 degradation at 2 to 8 uM measured after 1 hrs by Western blot analysis; type: cell-based; conditions: dose 2-8 µM; outline: as §1
# [6] = molecular target: T1, Serine/threonine-protein kinase ULK1 (Homo sapiens); assay: Inhibition of recombinant human ULK1 at 10 uM preincubated for 60 mins followed by substrate addition and measured after 30 mins by ADP-glo assay; conditions: time 90.0 min
# Outline: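 Recombinant ULK1 activity was measured by ADP-Glo luminescence of ADP formed, in 40 mM Tris pH 7.5, 20 mM MgCl₂, 0.1 mg/ml BSA and […]. After the kinase reaction, plates were mixed 2 min and held 40 min at room temperature. Detection reagent was then added for 30 min at room temperature before luminescence was read.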
# A549 [7] = assay: Induction of apoptosis in human A549 cells assessed as morphological changes upto 8 uM incubated for 24 hrs in dark by Hoechst 33258 staining based fluorescence microscopy; conditions: dose microM <=8, time 24.0 hrs
# [8] = molecular target: T1, Serine/threonine-protein kinase ULK1 (Homo sapiens); assay: Inhibition of human ULK1 in human A549 cells under nutrient starvation condition assessed as decrease in phosphorylated- Atg13 (ser318) level by immunoblotting analysis; type: cell-based; outline: as §1
# [9] = molecular target: T1, Serine/threonine-protein kinase ULK1 (Homo sapiens); assay: Inhibition of ULK1 mediated autophagy in human A549 cells assessed as decrease in beclin1 level at 2 to 8 uM measured after 1 hrs by Western blot analysis; type: cell-based; conditions: dose 2-8 µM; outline: as §1
# [10] = molecular target: T1, Serine/threonine-protein kinase ULK1 (Homo sapiens); assay: Inhibition of ULK1 mediated autophagy in human A549 cells assessed as reduction in conversion of LC3 1 to LC3-2 at 2 to 8 uM measured after 1 hrs by Western blot analysis; type: cell-based; conditions: dose 2-8 µM; outline: as §1
# U-937 = assay: Antiproliferative activity against human U937 cells assessed as reduction in cell viability after 24 hrs by MTT assay; type: functional, cell-based; conditions: U-937, 24 h; outline: as §2
# [11] = molecular target: T1, Serine/threonine-protein kinase ULK1 (Homo sapiens); assay: Inhibition of ULK1 mediated autophagy in human A549 cells transfected with GFP-mRFP-LC3 assessed as increase in LC3 puncta measured after 6 hrs by fluorescence microscopic analysis; type: cell-based
# Outline: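 A549 cells were transfected with GFP/mRFP-LC3 for 6 h. Transfected cells were used 24 h later, and LC3 puncta were examined by fluorescence microscopy.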
# [12] = molecular target: T1, Serine/threonine-protein kinase ULK1 (Homo sapiens); assay: Inhibition of human ULK1 in human A549 cells under normal condition assessed as decrease in phosphorylated-Atg13 (ser318) level by immunoblotting analysis; type: cell-based; outline: as §1
# A549 [13] = assay: Induction of apoptosis in human A549 cells assessed as increase in Bax protein expression at 2 to 8 uM by Western blot analysis; type: functional, cell-based; conditions: dose 2-8 µM; outline: as §1
# [14] = molecular target: T1, Serine/threonine-protein kinase ULK1 (Homo sapiens); assay: Inhibition of human ULK1 in human A549 cells under nutrient starvation condition assessed as decrease in phosphorylated-Beclin 1(ser15) level by immunoblotting analysis; type: cell-based; outline: as §1
# A549 [15] = assay: Induction of apoptosis in human A549 cells assessed as reduction in Bcl2 protein expression at 2 to 8 uM by Western blot analysis; type: functional, cell-based; conditions: dose 2-8 µM; outline: as §1
# HL-60 = assay: Antiproliferative activity against human HL60 cells assessed as reduction in cell viability after 24 hrs by MTT assay; type: functional, cell-based; conditions: HL-60, 24 h; outline: as §2
# MCF7 = assay: Antiproliferative activity against human MCF-7 cells assessed as reduction in cell viability after 24 hrs by MTT assay; type: functional, cell-based; conditions: MCF7, 24 h; outline: as §2
compound,measurement,setting,value
COc1cc(Nc2ncc(Br)c(Oc3ccc([N+](=O)[O-])cc3F)n2)cc(OC)c1OC,Activity,[1],Dose-dependent effect
same,IC50,A549 [2],1.94 µM
same,inhibition,[3],Active
same,Activity,A549 [4],Active
same,IC50,MDA-MB-468,16.8 µM
same,Activity,[5],Active
same,inhibition,[6],99.2%
same,Activity,A549 [7],Dose-dependent effect
same,inhibition,[8],Active
same,inhibition,[9],Active
same,inhibition,[10],Active
same,IC50,U-937,12.9 µM
same,Activity,[11],Active
same,Activity,[12],Active
same,Activity,A549 [13],Active
same,inhibition,[14],Active
same,Activity,A549 [15],Active
same,IC50,HL-60,10.9 µM
same,IC50,MCF7,19.6 µM
